Screens (PubChem BioAssay)
ANO1 block – TMEM16A chloride channel inhibitors, primary screen, cell-based, HTS | Anoctamin-1 (Mus musculus), Q8BHY3 | hit rate 1.2% among 310,000 | normalized B-score (activity score, 25-100; higher = stronger inhibition) at 10 µM | AID 588511, 2011 | HEK293 TMEM16A/YFP iodide influx fluorescence, ionomycin;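 active = ratio plate-corrected score three or more library SD toward inhibition, starting fluorescence score within five deviations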;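 also: score derived from kinetic fluorescence span divided by baseline fluorescence per well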
MC4R antag cAMP – MC4R antagonists of cAMP signaling, primary screen, cell-based, TR-FRET, antagonist arm of biased-ligand search. Melanocortin receptor 4 (Homo sapiens), P32245. MC4R-expressing cells, MTII-stimulated cAMP, LANCE TR-FRET. inhibition, % at 6.5 µM. hit rate 0.48% among 360,000. AID 540295, 2011;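 active = inhibition above its plate's cutoff, the mean of tested wells on that plate plus 3 SD, cut at about 29% in these data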;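 also: 0% = Melanotan II alone and 100% = Melanotan II plus saturating MCL0020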
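Assay system: U2OS-MC4R stable cell line; Also added: Melanotan II; Technique: Eu-cAMP/anti-cAMP TR-FRET, emission 671 nm; Times: 30-min compound, 1-h challenge, 1-h detection, room temperature.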
beta cell repl – inducers of MIN6 beta-cell proliferation, primary screen, ATP luminescence, uHTS | AID 2380, 2010 | proliferation, % at 10 µM | MIN6 cells proliferation, ATPlite luminescence, 48 h; cells starved in 0.2% serum; 100% = growth in 10% serum | hit rate 0.29% among 330,000;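 active = compounds whose signal lies at least 3.5 SD above the mean of all wells on their plate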;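 also: 0% = DMSO-treated cells in low-serum medium and 100% = 10% serum control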
m5-HT2A agonist – mouse Htr2a agonists via beta-arrestin recruitment, primary screen, cell-based, luminescence; 5-hydroxytryptamine receptor 2A (Mus musculus), P35363; activation, % at 7.6 µM; CHO-K1 mHTR2A beta-arrestin complementation; percent of 30 µM serotonin response; hit rate 0.66% among 360,000;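 active = activation above a run cutoff, the mean activation of all tested compounds plus 3 SD, cut at about 14% in these data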;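 also: 0% = plate median of compound wells and 100% = 30 µM serotonin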
ANO1 activ – TMEM16A chloride channel activators or potentiators, primary screen, cell-based, HTS; Anoctamin-1 (Mus musculus), Q8BHY3; HEK293 TMEM16A/YFP-H148Q/I152L, iodide quench fluorescence; stronger effect = lower value; B-score at 10 µM; hit rate 0.3% among 340,000;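 active = fluorescence-ratio B-score plate-corrected deviation score at least 3 library SD below zero, with starting fluorescence score within 5 deviations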;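 also: channel opened by trigger with iodide after compound preincubation; score built on the fluorescence ratio of max minus min over baseline; more negative score means more quench and so TMEM16A activation or potentiation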
MC4R barr agon – MC4R agonists recruiting beta-arrestin, primary screen, cell-based, luminescence, agonist arm of biased-ligand search; Melanocortin receptor 4 (Homo sapiens), P32245; hit rate 0.98% among 360,000; U2OS MC4R beta-arrestin complementation; percent of melanotan II response, DMSO zero; activation, % at 8.9 µM;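 active = activation above a per-plate cutoff, the mean activation of sample wells on that plate plus 3 SD, cut at about 8% in these data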
U2OS cAMP counter – nonselective cAMP signaling inhibitors, parental cells, counter-screen for MC4R biased antagonist project, cell-based, TR-FRET, U2OS, forskolin, triplicate. shares compounds with MC4R antag cAMP. LANCE TR-FRET. inhibition, % at 6.5 µM. hit rate 26% among 1,600;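 active = mean inhibition over triplicates above the low-control well mean plus 3 SD, set per campaign, cut at about 13% in these data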;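 also: signal is single emission at 671 nm which falls as cellular cAMP rises; 0% = forskolin-stimulated wells and 100% = buffer without forskolin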
MC4R antag conf – MC4R cAMP antagonists, retest, confirmation, cell-based, TR-FRET; hit rate 27% among 1,600; shares compounds with MC4R antag cAMP; AID 602195, 2012; MC4R-expressing cells, MTII-stimulated cAMP; inhibition, % at 6.5 µM; in the data active = inhibition above about 29%;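 also: 0% = agonist stimulated wells alone and 100% = agonist stimulated wells plus saturating reference antagonist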
An asterisk follows results filed as active; i = inactive; . = no result shown. This is a sample that favours compounds with a hit; in the whole collection about 3.4% have one here.

SMILES | ANO1 block | MC4R antag cAMP | beta cell repl | m5-HT2A agonist | ANO1 activ | MC4R barr agon | U2OS cAMP counter | MC4R antag conf
O=C(CCc1nc(-c2ccccc2Cl)no1)NCCc1ccccc1 | i | 29* | 1 | -1 | i | 1 | -1 | 2
Cc1ccc(S(=O)(=O)NCC(=O)OCc2nnc(-c3ccccc3)o2)cc1C | i | 29* | -4 | 1 | i | -3 | 20* | 41*
Cc1onc(-c2ccccc2)c1C(=O)Nc1nc2c(s1)CCCC2 | i | 5 | -3 | -1 | i | -2 | . | .
COc1ccc(C(=O)N/N=C/c2ccc(OC(=O)c3ccccc3)cc2)cc1 | i | -7 | -4 | 2 | i | 0 | . | .
CC(=O)Oc1cccc2c1C(=O)C1CC=CC(OC(C)=O)C1C2=O (centres undefined) | . | 4 | . | -3 | i | -2 | . | .
COC(=O)C1CCN(C(=O)c2cc3c(=O)n4cccc(C)c4nc3n2Cc2ccccc2)CC1 | i | 30* | 0 | 1 | i | 0 | -3 | -2
Cc1csc(C(C)N(C)C(=O)CCc2nnc(CCc3ccccc3)o2)n1 (centres undefined) | i | 29* | -4 | 2 | i | 1 | 2 | 1
O=C(COC(=O)CNC(=O)c1ccc(Cl)cc1Cl)NCc1ccco1 | i | 31* | -4 | -2 | i | -2 | 11 | 43*
COc1ccc(CCNC2=C(Cl)C(=O)N(CCc3ccc(OC)c(OC)c3)C2=O)cc1OC | i | 31* | -1 | 1 | i | 0 | 5 | 16
COc1ccc(-c2csc(NC(=O)c3c(OC)cccc3OC)n2)cc1 | i | 16 | -3 | 0 | i | 0 | . | .
COC(=O)c1cc2c(ccn2-c2ccc(F)cc2)n1CC(=O)OC(C)C | i | 31* | 0 | -7 | i | 0 | 4 | 2
CCc1nc2ccc(C(=O)NCCOc3ccc(OC)cc3)cn2c1N(C=O)Cc1ccc(OC)cc1 | . | 12 | . | 3 | . | -2 | . | .
COc1ccc(-c2csc(NC(=O)c3cccc(N4C(=O)CCC4=O)c3)n2)cc1C | i | 58* | -2 | -3 | i | 0 | 18* | 33*
Cc1ccc(-n2nc3c(=S)[nH]nc(C)c3c2C)cc1 | i | 146* | -5 | -1 | i | -2 | 90* | 147*
CN(Cc1c(F)cccc1Cl)C(=O)CCc1c[nH]c2ccccc12 | i | 29* | 6 | 2 | i | -2 | 3 | 1
COCCNC(=O)c1ccccc1NC(=O)Nc1ccccc1 | i | 31* | -3 | -1 | i | 0 | 3 | 11
CC(C)(C)OC(=O)N1CCN(C(=O)c2ncn(Cc3ccccc3)c2C(=O)N2CCN(C(=O)OC(C)(C)C)CC2)CC1 | . | 1 | -3 | -2 | i | -1 | . | .
CCOC(=O)c1ccccc1NC(=O)COC(=O)c1ccc(OCC(=O)N2CCOCC2)c(OCC)c1 | . | 30* | . | -3 | i | 9.1* | 0 | 4
Cc1ccc(C)c(N2CCN(S(=O)(=O)c3ccc4c(c3)CCN4C(=O)CCC(=O)O)CC2)c1 | i | 4 | 0 | 9 | i | 2 | . | .
COc1ccc(-c2cccc3c2NC(=O)C3=O)cc1OC | . | -9 | -4 | -4 | i | -2 | . | .
CC(C)Nc1ncnc2c1ncn2[C@H]1CN(Cc2ccc(F)cc2)C[C@@H](CO)O1 | . | 12 | . | -2 | . | -1 | . | .
Cc1c(C(=O)OCC(=O)Nc2ccc(S(N)(=O)=O)cc2)oc2c1ccc1ccccc12 | i | 35* | 0 | -1 | i | 2 | 2 | -5
O=C(NCc1ccccn1)c1ccccc1OCc1ccc(Cl)cc1Cl | . | 11 | 3 | -10 | i | 1 | . | .
O=C(O)c1cccc2c1/C(=N/Nc1ccc([N+](=O)[O-])cc1[N+](=O)[O-])c1ccccc1-2 | i | 10 | -1 | 0 | i | -1 | . | .
O=C(COC(=O)/C=C/c1cccc([N+](=O)[O-])c1)Nc1ccc(Cl)cn1 | . | 2 | -4 | -6 | i | -2 | . | .
SMILES | ANO1 block | MC4R antag cAMP | beta cell repl | m5-HT2A agonist | ANO1 activ | MC4R barr agon | U2OS cAMP counter | MC4R antag conf
CCc1nnc(NS(=O)(=O)c2ccc(N/C=C\C(=O)c3cccc(OC)c3)cc2)s1 | i | 34* | -1 | 1 | i | -2 | 2 | 9
CC(=O)c1sc(C(C)(C)C)cc1NC(=O)c1ccccc1C(=O)O | i | 36* | -3 | 2 | i | -1 | 32* | 56*
COc1ccc2nc(C)cc(NCc3ccc(F)cc3)c2c1 | i | -2 | -4 | -7 | i | 0 | . | .
CCCCNC(=O)c1nc(C2CCN(S(=O)(=O)c3c(OC)cccc3OC)CC2)oc1-c1ccccc1 | . | . | . | -7 | . | . | . | .
CCOc1ccccc1NC(=O)c1cc(C(=O)c2cc(OC)ccc2O)coc1=N | i | 33* | 1 | 3 | i | -3 | 4 | 5
CCN(CC)S(=O)(=O)c1cccc(NC(=O)CC2CCCC2)c1 | i | -1 | 0 | 1 | i | 0 | . | .
CNc1nc(N/N=C/c2cc([N+](=O)[O-])ccc2F)nc(Nc2ccccc2)n1 | . | 47* | . | -1 | i | -1 | 19* | 62*
CC(NCc1ccc(S(N)(=O)=O)cc1)C(=O)Nc1cc([N+](=O)[O-])ccc1Cl (centres undefined) | i | 6 | 3 | -3 | i | 1 | . | .
Nc1nc2c(ncn2[C@@H]2O[C@H](CNCc3ccc(Oc4cc(-n5cccn5)ncn4)cc3)[C@@H](O)[C@H]2O)c(=O)[nH]1 | . | . | . | 2 | . | . | . | .
Cc1cc(NC(=O)CCC(=O)N(CC(=O)NC2CCCC2)c2ccc(Cl)cc2)no1 | i | 8 | -1 | 5 | i | -4 | . | .
COc1ccc(C(CC(=O)c2ccc(C)cc2)C(C#N)C#N)cc1OC (centres undefined) | i | 30* | 0 | 2 | i | 1 | 5 | 5
